Only some compounds are listed: those with a hit (about 2.4% of all), similar ones and a draw of the others.
Ecoli rRNA inh: reduced GFP signal of wild-type E. coli, primary screen, bacterial rRNA inhibitor project, GFP/RFP fluorescence, OD600, single point | E. coli WT GFP vs humanized-ribosome RFP mutants, 24 h; stronger effect = lower value; DMSO median 0, no signal -100 | GFP signal change (wild-type ribosome), % (no concentration beside the values) | 1.6% of 350,000 active | AID 720706, 2013;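 active = significant combined selectivity score with lowered wild-type GFP, culture density cut under 30%, mutant RFP and density less affected; inactive = any of these conditions unmet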
EWS-Fli block: EWS/Fli-driven NR0B1 reporter inhibitors, primary screen, A673 cells, NR0B1 luciferase, luminescence, MLPCN library; viability-normalised; inhibition, % at 12.6 µM; 0.67% of 350,000 active; AID 651661, 2012;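 active = mean inhibition of at least 50% after viability correction, with every replicate also passing that limit; inconclusive = mean reaches 50% but only one of two replicates passes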;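 note: firefly luciferase signal divided by Alamar Blue viability fluorescence both relative to DMSO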
E-sel inducer: E-selectin induction in HUVECs, primary screen, imaging, HUVEC, immunofluorescence imaging, single point. activation, % at 7.58 µM. P16581. 0.37% of 260,000 active. normalized: neutral wells 0, TNF-alpha wells 100;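 active = mean E-selectin-positive cell signal at least 10% of the positive control, reached in at least 60% of replicates, without over 20% cell loss; inconclusive = no rule given, readout overlaps actives, possibly toxicity-flagged; inactive = the rest, including those meeting only one limit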
Target sequence (P16581 whole entry, looked up): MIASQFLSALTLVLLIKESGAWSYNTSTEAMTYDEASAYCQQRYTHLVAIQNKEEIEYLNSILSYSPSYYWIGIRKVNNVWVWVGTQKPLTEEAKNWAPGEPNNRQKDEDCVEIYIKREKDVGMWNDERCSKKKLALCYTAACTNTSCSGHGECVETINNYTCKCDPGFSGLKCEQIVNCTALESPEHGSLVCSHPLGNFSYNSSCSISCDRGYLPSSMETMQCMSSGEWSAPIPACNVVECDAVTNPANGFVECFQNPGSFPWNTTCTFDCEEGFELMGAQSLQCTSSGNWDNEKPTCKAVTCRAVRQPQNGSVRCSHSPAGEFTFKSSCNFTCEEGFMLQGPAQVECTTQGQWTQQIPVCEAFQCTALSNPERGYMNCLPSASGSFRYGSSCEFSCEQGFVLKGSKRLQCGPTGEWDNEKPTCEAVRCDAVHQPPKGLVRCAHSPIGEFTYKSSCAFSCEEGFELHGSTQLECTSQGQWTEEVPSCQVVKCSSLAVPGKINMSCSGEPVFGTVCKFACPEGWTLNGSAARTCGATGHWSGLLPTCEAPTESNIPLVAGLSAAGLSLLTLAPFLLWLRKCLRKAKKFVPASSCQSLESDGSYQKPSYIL
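Test system: HUVEC; input: 3,000 HUVEC/well; measured by: immunofluorescence imaging; read-out: % PE-positive cells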
LGR2 antag: inhibitors of bursicon-induced LGR2 CRE-luciferase signal, primary screen, cell-based, HEK293, CRE-luciferase reporter, bursicon stimulation | Drosophila bursicon receptor LGR2 (rickets) | bursicon-stimulated, 4 h | inhibition, % at 9.99 µM | 0.35% of 380,000 active | AID 720647, 2013;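 active = drop in luminescence signal, shown as inhibition above about 50% in the replicate tests, limit read from the data, passing the limit was not always enough; inconclusive = probably only some replicates passing the limit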;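 note: agonist challenge used bursicon conditioned medium at about half maximal strength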
Starred values were filed as active, the others as inactive; ? = inconclusive; · = no result shown.

SMILES	Ecoli rRNA inh	EWS-Fli block	E-sel inducer	LGR2 antag
O=C(CNC(=O)c1ccccc1F)NCCc1ccc(Cl)cc1Cl	1	-9	0	9
COc1ccc(C(=O)/C=C/Nc2cc(C)ccn2)cc1	-16	28	·	74*
CO[C@H]1CN(C)C(=O)c2cc(NC(=O)Nc3ccc4c(c3)OCO4)ccc2OC[C@H](C)NC[C@@H]1C	8	-116	0	-28
C=C1C(=O)O[C@@H]2[C@H]3O[C@]3(C)CC/C=C(\C)CC[C@@H]12	·	2	0	20
CCc1noc2cc(-c3ccccc3)n(C)c(=O)c12	0	-74	0	-49
Cn1cccc1-c1cc(C(=O)N/N=C/c2ccccc2Cl)[nH]n1	-22*	·	·	-83
CC(C)NC(=O)Nc1ccc2c(c1)CC(=O)N([C@H](C)CO)C[C@H](C)[C@H](CN(C)S(=O)(=O)c1cccs1)O2	1	-8	0	-8
COCC(C)n1c(C)cc(C(=O)COC(=O)CCc2nc3ccccc3c(=O)[nH]2)c1C (stereo unspecified)	-17	5	0	-15
Oc1ccc(N=Nc2c(O)ccc3ccccc23)cc1	-63	-80	·	-9
Cc1ccccc1-c1ccc([C@@H]2[C@H](CO)N3CCCCN(S(=O)(=O)Cc4ccccc4)C[C@@H]23)cc1	-58	57*	1	0
O=C(C1CCC1)N1C[C@@H]2N[C@H](C1)C2c1ccc(-c2ccncc2)cc1 (stereo partly specified)	5	-9	0	5
c1ccc(-n2ncc3c(N4CCCCC4)ncnc32)cc1	-25	75*	2	61*
CCC[C@@H](CN[C@@H](CNC)[C@H](C)CC)NCC1CCC(C(C)(C)C)CC1 (stereo partly specified)	-26	56*	0	8
C[C@@H]1CN([C@H](C)CO)C(=O)c2cc(NC(=O)CCN3CCOCC3)ccc2O[C@H]1CN(C)S(=O)(=O)c1ccc(Cl)cc1	0	-5	-4	·
CC(C)NC(=O)Nc1ccc2c(c1)CC(=O)N(C)C[C@@H](C)[C@@H](CN(C)S(C)(=O)=O)O2	0	·	·	·
CN(C)CC(=O)N1C[C@@H]2N[C@H](C1)C2c1ccc(/C=C/c2ccccc2)cc1 (stereo partly specified)	-2	14	0	-20
CC1CCN(S(=O)(=O)c2ccc(C(=O)Nc3nnc(C4=COCCO4)o3)cc2)CC1	-23*	25	-1	5
CCC(=O)Nc1ccc(/C=C(\C(C)=O)C(=O)c2ccccc2)cc1	-22	3	0	52*
COc1cc(NC(=O)c2cc(-c3cc(F)ccc3OC(C)C)n[nH]2)cc(OC)c1OC	-21	0	0	8
COc1ccc(NC(=O)Nc2ccc3c(c2)C(=O)N([C@H](C)CO)C[C@H](C)[C@H](CN(C)S(=O)(=O)c2ccc(F)cc2)OCCCC[C@H](C)O3)cc1	0	-4	·	-12
C[C@H](CO)N1C[C@H](C)[C@H](CN(C)S(=O)(=O)c2ccccc2)Oc2ccc(NC(=O)Nc3ccc(C(F)(F)F)cc3)cc2CC1=O	7	61*	3	10
CN1C(=O)c2cc(NC(=O)c3cccc(F)c3)ccc2OC[C@H]2O[C@H](CC(=O)NCc3ccccc3)CC[C@@H]21	-6	0	0	14
COc1cccc(/C=C2\Oc3cc(OCC(=O)N4CCCCC4)ccc3C2=O)c1OC	-30	-16	·	2
CN1c2ccc(-c3cccc(C#N)c3)cc2[C@H]2[C@H](CCN2C(=O)NC2CCCCC2)[C@@H]1CO	-3	-10	1	7
N#CC1(NC(=O)CN2C(=O)c3ccccc3C2=O)CCCCC1	4	-4	50*	-2
SMILES	Ecoli rRNA inh	EWS-Fli block	E-sel inducer	LGR2 antag
O=C(N/N=C/c1ccc2ncccc2c1)c1ccco1	-4	18	·	55*
CCNC(=O)c1cc2c(c(-c3cccc(-c4cccnc4)c3)n1)[C@H](CCO)N(S(C)(=O)=O)C2	-6	55*	1	1
CS(=O)(=O)Nc1ccc2c(c1)[C@@H]1C[C@@H](CC(=O)NCc3ccc(Oc4ccccc4)cc3)O[C@@H](CO)[C@@H]1O2	6	55*	-1	-28
Nc1cccn2c(-c3ccc(Cl)cc3)cnc12	-6	-72	·	-130
Cc1ccc(S(=O)(=O)N(C)C[C@@H]2Oc3ccc(NS(=O)(=O)c4ccc(F)cc4)cc3C(=O)N([C@H](C)CO)C[C@@H]2C)cc1	-1	2	0	-18
O=c1c2ccccc2sc2ccc(C#CC3(O)CCCCC3)cc12	-15	89*	1	100*
COCCCn1c(=O)/c(=C\c2ccc(OC(F)F)c(OC)c2)s/c1=C(/C#N)C(N)=O	10	-14	-2	-32
O=C(Nc1ccc(N2CCN(c3ncccc3C(F)(F)F)CC2)nc1)c1cccs1	-22	6	-7	92*
CN(C)CCCNc1ccc(-c2cc(Nc3cccc(Cl)c3)ncn2)cn1	-20*	4	·	-7
COc1cccc(N2CCN(CC(=O)Nc3nc(C)c(C(=O)N(C)C)s3)CC2)c1	-1	7	·	6
COc1ccc2c3c(n(C)c2c1)[C@H](CO)N(C(C)=O)CC31CN(Cc2ccccc2OC)C1	0	-8	0	0
Cc1ccc(NC(=O)Nn2cnnc2)cc1Cl	16	·	0	6
Cc1ccc(-c2ccc3c(c2)O[C@H](CN(C)Cc2ccccn2)[C@@H](C)CN([C@H](C)CO)S3(=O)=O)cc1	-10	63*	0	13
COc1ccc(OCCN2CCN(S(=O)(=O)c3ccccc3C(F)(F)F)CC2)cc1	5	8	139*	21
CN(C)Cc1c(O)ccc2c(=O)c(-c3ccccc3Cl)c(C(F)(F)F)oc12	-15	7	·	-4
CCc1cccc(NC(=O)CCC(=O)N2CCSc3ccccc32)c1	-24*	7	1	7
O=C(Nc1ccccc1N1CCCC1)C1=COCCO1	11	6	·	-1
Cn1c(N)c(C(=O)COC(=O)CCc2nc3ccccc3s2)c(=O)n(C)c1=O	-10	11	·	-2
Cc1ccc(-n2c(=O)c3c4c(sc3n3c(=S)[nH]nc23)CCC4)cc1	·	3	0	·
Cc1cc2oc(C(=O)N(Cc3cccs3)C3CCS(=O)(=O)C3)cc(=O)c2cc1Cl (stereo unspecified)	-21*	12	·	0
O=C(CSc1nnc(-c2ccccc2F)n1C1CC1)Nc1ccc2[nH]c(=O)[nH]c2c1	-2	3	-1	0
COCC(=O)N(C)C[C@@H]1Oc2cc(C3=CCCC3)ccc2S(=O)(=O)N([C@H](C)CO)C[C@H]1C	-2	-4	0	1

From PubChem
